From paper PMC11260088 (Proceedings of the National Academy of Sciences of the …, 2024)
Bridge positions count the residues as written; N and C are the ends. Square brackets hold non-standard residues; d marks the D form. Peptide text beside a SMILES is read from it. * marks the point of attachment. X1 = CC[C@H](C)CCCCC(=O)*; Dab = NCC[C@H](N)C(=O)O

What was measured:
[1] = degradation product of bacitracin; cited from earlier work
[2] = system: E. coli ATCC 25922; assay: MIC, broth microdilution; type: cell-based; details: LB + 0.3 mM ZnSO4, 37 °C, 18 h, median of min. triplicates
Procedure, shortened: (§1)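 Strains from glycerol stocks were grown overnight on blood agar at 37 °C. Single colonies went into TSB and grew to OD600 0.5, then were diluted 100-fold in LB + 0.3 mM ZnSO4 to 10^6 CFU/mL. Two-fold serial dilutions of test compound were made in triplicate in the same medium and mixed 1:1 with inoculum. Plates ran 18 h at 37 °C at 600 rpm. MIC was the median of at least triplicates, read visually.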

[3] = system: B. subtilis 168; assay: Membrane fluidity, DiIC12 staining; type: cell-based; details: 5 × MIC, DiIC12, 0.3 mM ZnSO4, 30 °C, 0 to 60 min
Procedure, shortened: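 B. subtilis 168 overnight cultures were diluted 1:200 into LB containing 1% DMSO and 2 µg/mL DiIC12. At OD600 0.3 cells were washed in dye-free medium and given 0.3 mM ZnSO4, then treated at 5× MIC, with daptomycin as positive control. Incubation was at 30 °C and 850 rpm, sampling at 0–60 min for fluorescence microscopy on agarose slides. Representative of three independent experiments.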

[4] = system: E. faecium E7312 (vanA); assay: MIC, broth microdilution; type: cell-based; details: LB + 0.3 mM ZnSO4
Procedure, shortened: as §1

[5] = system: E. faecium E1441 (vanA); assay: MIC, broth microdilution; type: cell-based; details: LB + 0.3 mM ZnSO4
Procedure, shortened: as §1

[6] = system: E. faecium E0321 (vanA); assay: MIC, broth microdilution; type: cell-based; details: LB + 0.3 mM ZnSO4
Procedure, shortened: as §1

[7] = system: E. faecium E7413 (vanA); assay: MIC, broth microdilution; type: cell-based; details: LB + 0.3 mM ZnSO4
Procedure, shortened: as §1

[8] = system: E. faecium E2297 (vanA); assay: MIC, broth microdilution; type: cell-based; details: LB + 0.3 mM ZnSO4
Procedure, shortened: as §1

[9] = system: E. faecium E0072 (vanA); assay: MIC, broth microdilution; type: cell-based; details: LB + 0.3 mM ZnSO4
Procedure, shortened: as §1

[10] = system: E. faecium E1679 (vanA); assay: MIC, broth microdilution; type: cell-based; details: LB + 0.3 mM ZnSO4
Procedure, shortened: as §1

[11] = system: E. faecium E0341 (vanA); assay: MIC, broth microdilution; type: cell-based; details: LB + 0.3 mM ZnSO4
Procedure, shortened: as §1

[12] = system: E. faecium E1763 (vanA); assay: MIC, broth microdilution; type: cell-based; details: LB + 0.3 mM ZnSO4
Procedure, shortened: as §1

[13] = system: E. faecium E6016 (vanA); assay: MIC, broth microdilution; type: cell-based; details: LB + 0.3 mM ZnSO4
Procedure, shortened: as §1

[14] = system: E. faecium E0300 (vanA); assay: MIC, broth microdilution; type: cell-based; details: LB + 0.3 mM ZnSO4
Procedure, shortened: as §1

[15] = system: E. faecium E2373 (vanA); assay: MIC, broth microdilution; type: cell-based; details: LB + 0.3 mM ZnSO4
Procedure, shortened: as §1

[16] = system: E. faecium E0333 (vanA); assay: MIC, broth microdilution; type: cell-based; details: LB + 0.3 mM ZnSO4
Procedure, shortened: as §1

[17] = system: E. faecium E7319 (vanA); assay: MIC, broth microdilution; type: cell-based; details: LB + 0.3 mM ZnSO4
Procedure, shortened: as §1

[18] = system: panel of E. faecium clinical isolates carrying the vanA vancomycin resistance gene; assay: MIC50 / MIC90 over the VRE panel; type: cell-based
[19] = system: E. faecium E0745 (vanA); assay: MIC, broth microdilution; type: cell-based; details: LB + 0.3 mM ZnSO4
Procedure, shortened: as §1

[20] = system: E. faecium E0506 (vanA); assay: MIC, broth microdilution; type: cell-based; details: LB + 0.3 mM ZnSO4
Procedure, shortened: as §1

[21] = system: E. faecium E0013 (vanA); assay: MIC, broth microdilution; type: cell-based; details: LB + 0.3 mM ZnSO4
Procedure, shortened: as §1

[22] = system: E. faecium E1130 (vanA); assay: MIC, broth microdilution; type: cell-based; details: LB + 0.3 mM ZnSO4
Procedure, shortened: as §1

[23] = system: E. faecium E155 (vanA); assay: MIC, broth microdilution; type: cell-based, Enterococcus faecium
Procedure, shortened: as §1

[24] = calculated over 19 vanA E. faecium clinical isolates, LB + 0.3 mM ZnSO4

Bacitracin F
nephrotoxic: nephrotoxicity [1]

CC[C@H](C)CCCCC(=O)N[C@@H](CCN)C(=O)N[C@H](C(=O)N[C@@H](CCN)C(=O)N[C@H]1CCNC(=O)[C@H]([C@@H](C)O)NC(=O)[C@H](CCN)NC(=O)[C@H](CCN)NC(=O)[C@H](CC(C)C)NC(=O)[C@@H](Cc2ccccc2)NC(=O)[C@H](CCN)NC1=O)[C@@H](C)O [Polymyxin B] (X1-[Dab]T[Dab][Dab][Dab][dF]L[Dab][Dab]T; lactam 4-C (inferred); N-terminus assumed)
2 µg/mL: MIC E. coli ATCC 25922 [2]

Bacitracin
to a much lesser degree: formation of regions of increased fluidity (RIF) [3]

CN[C@H](CC(C)C)C(=O)N[C@H]1C(=O)N[C@@H](CC(N)=O)C(=O)N[C@H]2C(=O)N[C@H]3C(=O)N[C@H](C(=O)N[C@H](C(=O)O)c4cc(O)cc(O)c4-c4cc3ccc4O)[C@H](O)c3ccc(c(Cl)c3)Oc3cc2cc(c3O[C@@H]2O[C@H](CO)[C@@H](O)[C@H](O)[C@H]2O[C@H]2C[C@](C)(N)[C@H](O)[C@H](C)O2)Oc2ccc(cc2Cl)[C@H]1O [Vancomycin]
≥ 64 µg/mL: MIC for vancomycin, all strains of the vanA VRE selection ([18]; broader selection of VRE strains all carrying the vanA gene)
>64 µg/mL: MIC E. faecium E7312 vanA [4] | MIC E. faecium E1441 vanA [5] | MIC E. faecium E0321 vanA [6] | MIC E. faecium E7413 vanA [7] | MIC E. faecium E2297 vanA [8] | MIC E. faecium E0072 vanA [9] | MIC E. faecium E1679 vanA [10] | MIC E. faecium E0341 vanA [11] | MIC E. faecium E1763 vanA [12] | MIC E. faecium E6016 vanA [13] | MIC E. faecium E0300 vanA [14] | MIC E. faecium E2373 vanA [15] | MIC E. faecium E0333 vanA [16] | MIC E. faecium E7319 vanA [17] | MIC50 [18, 24] | MIC90 [18, 24] | MIC E. faecium E0745 vanA [19] | MIC E. faecium E0506 vanA [20] | MIC E. faecium E0013 vanA [21] | MIC E. faecium E1130 vanA [22] | MIC E. faecium E155 vanA ([23]; LB + 0.3 mM ZnSO4, 37 °C, 18 h, median of min. triplicates) | MIC E. faecium E155 vanA ([23]; Table 2, LB + 0.3 mM ZnSO4)
